14 compounds from PubChem BioAssay can be followed below.

Test [1] can be described thus: reducers of endogenous Her2 protein level, primary screen, SKBR3 breast tumor cells, AlphaScreen, ATP viability (AID 461;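 active = Her2 level under about 52% in both replicate screens, with viability over 70% of control, limit read from the data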;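 for Her2 level: lower value means less Her2 protein in the cells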;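 for viability: percent of carrier control wells set as 100% viability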). To be noted: 18-24 h, measured here: SKBR3 viability, ATP luminescence, at 10 µM. (In general: Alpha assays give light when donor and acceptor beads are brought close together.)
Test [2] addresses Receptor tyrosine-protein kinase erbB-2 (Homo sapiens) (UniProt P04626). Described as above. The conditions noted are these: 18-24 h, at 10 µM, stronger effect = lower value.
Test [3] in a line: SK-BR-3 cell growth inhibitors, pilot screen, 24 h, human (AID 572;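 active = viability at or below 10% of carrier control in both of two separate runs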;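 note: compound exposure lasted between 18 and 24 h rather than exactly 24 h; 100% = carrier-treated control wells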). The conditions noted are these: SK-BR-3 viability, CellTiter-Glo luminescence, at 10 µM, stronger effect = lower value. On the technique in general: ATP-based viability assays read luminescence as a measure of living cells.
Test [4] can be described thus: HUVEC growth inhibition – cell-based, human, primary screen (AID 575).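 Note: 100% = median of untreated cell wells with 0.1% DMSO on each plate.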 The conditions noted are these: HUVEC proliferation, CellTiter-Glo luminescence, 72 h; at 10 µM; stronger effect = lower value. The gist of the method:
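System: primary human umbilical vein endothelial cells; Quantity: 1250 endothelial cells in each well; Buffer or medium: supplemented EBM, 2% fetal bovine serum; Doses: one dose, 10 µM final, 0.1% DMSO; Incubation: 72 h compound incubation; Technique: ATP-based CellTiter-Glo luminescent read; Evaluation: percent of median DMSO-control luminescence; Controls: vehicle and MePR control wells.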

Test [5] can be described thus: growth inhibitors of H69AR lung tumor, primary screen, human, duplicate replicates (AID 580;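 active = viability at or under a set limit in both replicates, limit being median viability minus 3 SD, cut at about 48% in these data, passing the limit was not always enough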;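 note: 100% = mean luminescence of untreated wells and 0% = no signal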). To be noted: H69AR lung tumor cells viability, ATP luminescence, 72 h; at 10 µM; stronger effect = lower value.
The nature of test [6]: reversal of MRP1-mediated doxorubicin resistance, pilot screen, H69AR cells, doxorubicin co-treatment (AID 601;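 active = viability loss from added drug above about 55%, and viability with drug at most 40%, in both replicates, limit read from the data, passing the limit was not always enough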). The conditions noted are these: CellTiter-Glo, 72 h, at 10 µM; for differential viability (reversal): stronger effect = higher value.
The nature of test [7]: 384-well plate pilot, post-Golgi transport modulator project, inhibition of yeast transport mutant growth (AID 636; in the data active = inhibition above about 31%). The conditions noted are these: absorbance 615 nm, about 18 h, stronger effect = higher value.
Test [8] is described as follows: growth suppression of yeast trafficking mutant, preliminary HTS, modulators of trafficking downstream of Golgi apparatus project, 1536-format plate, OD 615 nm (AID 637; in the data active = inhibition above about 30%). To be noted: yeast transport mutant growth, absorbance 615 nm, 18 h; stronger effect = higher value.
Setting [9] is: H69AR cells + 2 uM doxorubicin, measured here: viability with 2 uM doxorubicin, stronger effect = lower value.
Where [10] appears, read: H69AR cells, compound alone cytotoxicity.

Active and inactive are the calls of the source.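 Rule for the calls, unless noted: active = viability at or below 30% in both replicate assays; inconclusive = viability at or below 30% in just one of the two assays; inactive = the rest.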

Chain of Receptor tyrosine-protein kinase erbB-2 (Homo sapiens) (P04626 whole entry, looked up): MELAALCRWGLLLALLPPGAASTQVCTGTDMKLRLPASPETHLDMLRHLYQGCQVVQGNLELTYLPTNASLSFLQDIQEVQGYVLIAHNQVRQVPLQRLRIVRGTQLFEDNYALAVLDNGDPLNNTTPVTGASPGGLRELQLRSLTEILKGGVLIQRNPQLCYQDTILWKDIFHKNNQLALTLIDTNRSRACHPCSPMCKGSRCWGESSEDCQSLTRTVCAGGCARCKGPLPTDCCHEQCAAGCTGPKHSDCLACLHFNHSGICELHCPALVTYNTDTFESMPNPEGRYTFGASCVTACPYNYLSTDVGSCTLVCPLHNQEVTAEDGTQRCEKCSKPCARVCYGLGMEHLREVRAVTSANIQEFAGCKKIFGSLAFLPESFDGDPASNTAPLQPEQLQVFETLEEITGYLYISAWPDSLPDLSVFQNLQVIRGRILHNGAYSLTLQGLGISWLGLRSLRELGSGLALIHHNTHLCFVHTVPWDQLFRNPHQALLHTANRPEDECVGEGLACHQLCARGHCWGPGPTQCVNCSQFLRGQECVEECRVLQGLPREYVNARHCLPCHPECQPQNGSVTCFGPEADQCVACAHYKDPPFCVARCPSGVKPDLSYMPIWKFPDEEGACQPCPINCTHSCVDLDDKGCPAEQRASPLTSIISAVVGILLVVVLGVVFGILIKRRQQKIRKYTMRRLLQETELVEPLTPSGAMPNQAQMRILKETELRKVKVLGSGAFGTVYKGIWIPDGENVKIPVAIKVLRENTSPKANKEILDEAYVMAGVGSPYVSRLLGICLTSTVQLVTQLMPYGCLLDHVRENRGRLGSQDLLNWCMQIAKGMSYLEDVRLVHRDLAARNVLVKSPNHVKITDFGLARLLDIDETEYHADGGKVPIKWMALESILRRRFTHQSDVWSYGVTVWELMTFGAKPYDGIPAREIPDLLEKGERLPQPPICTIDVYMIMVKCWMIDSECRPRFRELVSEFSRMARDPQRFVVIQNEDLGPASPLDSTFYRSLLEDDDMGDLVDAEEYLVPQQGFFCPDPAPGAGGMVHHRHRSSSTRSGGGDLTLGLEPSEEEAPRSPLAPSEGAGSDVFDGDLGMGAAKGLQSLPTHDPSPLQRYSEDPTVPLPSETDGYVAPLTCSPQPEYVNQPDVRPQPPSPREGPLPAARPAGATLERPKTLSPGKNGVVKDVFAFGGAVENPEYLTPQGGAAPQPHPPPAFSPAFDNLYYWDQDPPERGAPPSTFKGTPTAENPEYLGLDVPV

What is called viability is a read-out of living cells in per cent, often relative to untreated cells. As usually defined, the inhibition is the drop in the measured response relative to a control, in per cent. As to `COC(=O)c1ccccc1NS(=O)(=O)c1ccc(F)cc1`, the viability was 120% in test [1]; 120% (inactive) in test [3]; 104% (inactive) in test [4]; 102% (inactive) in test [5]; 88.4% in test [6] (setting [9]); 102% in test [6] (setting [10]). For the same compound, the Her2 level in test [2] is 83.5% (inactive). The differential viability (reversal) in test [6] (H69AR cells + 2 uM doxorubicin) is 13.1% (inactive). Further, the figures for the inhibition in test [7] and in test [8] were -7.26% (inactive) and -3.49% (inactive), respectively.
Take `Cc1csc2nc(CSc3nc4ccccc4o3)c(Br)n12`: the viability is 84.5% in test [1]; 84.5% (inactive) in test [3]; 85.6% (inactive) in test [4]; 83% (inactive) in test [5]; 79.8% in test [6] (setting [9]); 83% in test [6] (setting [10]). In addition, the Her2 level in test [2] is 60% (inactive). For the same compound, the differential viability (reversal) in test [6] (H69AR cells + 2 uM doxorubicin) was 3.21% (inactive). Also, the inhibition is -3.87% (inactive) in test [7] and 10.5% (inactive) in test [8].
On to `O=C1C2C3C=CC(C3)C2C(=O)N1Cc1ccccc1` (stereo not given), for which the viability in test [1] is 93.5%; in test [3] it was 93.5% (inactive); in test [4], 116% (inactive); in test [5], 89.6% (inactive); in test [6] (setting [9]) it was 80.3%; in test [6] (setting [10]) it was 89.6%. For the same compound, the Her2 level in test [2] is 114% (inactive). Besides, the differential viability (reversal) in test [6] (H69AR cells + 2 uM doxorubicin) was 9.27% (inactive). Further, the inhibition in test [7] is -3.47% (inactive); in test [8] it was 2.95% (inactive).
As for `CC(CCc1ccccc1)NCc1ccncc1` (stereo not given), the viability in test [1] was 102%; in test [3], 102% (inactive); in test [4], 108% (inactive); in test [5], 84.9% (inactive); in test [6] (setting [9]), 89.2%; in test [6] (setting [10]), 84.9%. Besides, the Her2 level in test [2] is 99.5% (inactive). Also, in test [6] (H69AR cells + 2 uM doxorubicin), the differential viability (reversal) is -4.29% (inactive). Besides, the inhibition in test [7] was -6.53% (inactive); in test [8], 0.48% (inactive).
With `Cc1ccc(NC(=O)c2cc(S(=O)(=O)N3CCC4(CC3)OCCO4)ccc2F)cc1`, the viability in test [1] is 101%; in test [3], 101% (inactive); in test [4], 90.7% (inactive); in test [5], 99.3% (inactive); in test [6] (setting [9]), 96.7%; in test [6] (setting [10]), 99.3%. Also, the Her2 level in test [2] was 143% (inactive). For the same compound, the differential viability (reversal) in test [6] (H69AR cells + 2 uM doxorubicin) was 2.58% (inactive). For the same compound, the inhibition in test [7] is 1.97% (inactive); in test [8] it was -11% (inactive).
For `CCN1C(=O)c2cccc3c(NC(=O)c4ccc5c(c4)OCCO5)ccc1c23`, the viability in test [1] is 108%; in test [3], 108% (inactive); in test [4], 55.5% (inactive); in test [5], 52.2% (inactive); in test [6] (setting [9]), 72.5%; in test [6] (setting [10]), 52.2%. Also, the Her2 level in test [2] was 89% (inactive). In test [6] (H69AR cells + 2 uM doxorubicin), the differential viability (reversal) is -20.3% (inactive). Besides, the inhibition is -4.81% (inactive) in test [7] and 0.63% (inactive) in test [8].
On to `Nc1nonc1NC(=O)CSc1nc2ccccc2s1`, for which the viability in test [1] was 86%; in test [3], 86% (inactive); in test [4], 91.2% (inactive); in test [5], 90.8% (inactive); in test [6] (setting [9]), 86.7%; in test [6] (setting [10]), 90.8%. Besides, in test [2], the Her2 level was 110% (inactive). For the same compound, the differential viability (reversal) in test [6] (H69AR cells + 2 uM doxorubicin) was 4.11% (inactive). Also, the figures for the inhibition in test [7] and in test [8] were 6.18% (inactive) and -8% (inactive), respectively.
Turning to `O=C(NCCN1CCOCC1)C1CC(=O)N(c2ccc(F)c(Cl)c2)C1` (stereo not given), the viability in test [1] was 124%; in test [3], 124% (inactive); in test [4] it was 100% (inactive); in test [5] it was 98.2% (inactive); in test [6] (setting [9]) it was 94.9%; in test [6] (setting [10]) it was 98.2%. In test [2], the Her2 level was 111% (inactive). The differential viability (reversal) in test [6] (H69AR cells + 2 uM doxorubicin) was 3.27% (inactive). Further, the figures for the inhibition in test [7] and in test [8] were -1.18% (inactive) and -4.03% (inactive), respectively.
Turning to `CC1(C)Cc2c(c(-c3ccccc3)nc(N3CCCC3)c2C(N)=O)CO1`, the viability in test [1] is 106%; in test [3], 106% (inactive); in test [4], 92.3% (inactive); in test [5], 87% (inactive); in test [6] (setting [9]) it was 82.4%; in test [6] (setting [10]), 87%. Further, in test [2], the Her2 level is 97.5% (inactive). In addition, the differential viability (reversal) in test [6] (H69AR cells + 2 uM doxorubicin) is 4.6% (inactive). The inhibition is -1.95% (inactive) in test [7] and 1.15% (inactive) in test [8].
As to `COc1ccc2nc(CC(C)(C)CC(=O)O)c[n+]([O-])c2c1`, the viability in test [1] is 109%; in test [3], 109% (inactive); in test [4] it was 106% (inactive); in test [5] it was 99.2% (inactive); in test [6] (setting [9]), 89.6%; in test [6] (setting [10]) it was 99.2%. For the same compound, in test [2], the Her2 level is 95.5% (inactive). For the same compound, the differential viability (reversal) in test [6] (H69AR cells + 2 uM doxorubicin) was 9.58% (inactive). In addition, the results for the inhibition in test [7] and in test [8] were -2.7% (inactive) and 5.08% (inactive), respectively.
`O=C(NC1CCCC1)C(c1ccco1)N(Cc1ccccc1)C(=O)c1csnn1` (stereo not given): the viability in test [1] was 88.5%; in test [3], 88.5% (inactive); in test [4], 76.4% (inactive); in test [5], 97.5% (inactive); in test [6] (setting [9]) it was 95.9%; in test [6] (setting [10]), 97.5%. The Her2 level in test [2] is 76% (inactive). In test [6] (H69AR cells + 2 uM doxorubicin), the differential viability (reversal) is 1.57% (inactive). Further, the inhibition is -8.65% (inactive) in test [7] and 4.44% (inactive) in test [8].
Take `O=c1oc2ccccc2c2nccnc12`: the viability in test [1] is 93.5%; in test [3], 93.5% (inactive); in test [4], 103% (inactive); in test [5], 96.5% (inactive); in test [6] (setting [9]), 91.4%; in test [6] (setting [10]) it was 96.5%. Moreover, the Her2 level in test [2] was 115% (inactive). For the same compound, the differential viability (reversal) in test [6] (H69AR cells + 2 uM doxorubicin) was 5.08% (inactive). The inhibition in test [7] is -0.13% (inactive); in test [8], -9.5% (inactive).
On to `Cc1ccc(Br)cc1S(=O)(=O)N1CCN(c2ccccc2)CC1`, for which the viability is 93.5% in test [1]; 93.5% (inactive) in test [3]; 76.2% (inactive) in test [4]; 79.4% (inactive) in test [5]; 84.5% in test [6] (setting [9]); 79.4% in test [6] (setting [10]). Further, the Her2 level in test [2] was 116% (inactive). For the same compound, the differential viability (reversal) in test [6] (H69AR cells + 2 uM doxorubicin) was -5.03% (inactive). The inhibition in test [7] is 1.17% (inactive); in test [8], -8.5% (inactive).
On to `CCCCCCOC(=O)C(C#N)c1nc2ccccc2nc1N1CCCCC1` (stereo not given), for which the viability is 94% in test [1]; 94% (inactive) in test [3]; 63.8% (inactive) in test [4]; 89.1% (inactive) in test [5]; 101% in test [6] (setting [9]); 89.1% in test [6] (setting [10]). Further, the Her2 level in test [2] is 88% (inactive). Besides, in test [6] (H69AR cells + 2 uM doxorubicin), the differential viability (reversal) is -11.9% (inactive). Further, the inhibition in test [7] was -2.47% (inactive); in test [8] it was -2.33% (inactive).
